The results in this text go back to ChEMBL document CHEMBL2157917, “Targeting conserved water molecules: design of 4-aryl-5-cyanopyrrolo[2,3-d]pyrimidine Hsp90 inhibitors using fragment-based screening and structure-based optimization” (Bioorg Med Chem, 2012).

Structures are written as SMILES. pIC50, pKd, pKi: −log10 of the molar value. Where “and” joins values, the source holds several entries; their conditions need not be identical. Identical values can stand only once.

Data set [1] in a line: Binding affinity to hexa His-tagged HSP90 (9-236 aminoacids) by SPR assay. Put shortly: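 NTA chip charged with 0.5 mM Ni2+, then 100 nM His-tagged HSP90 captured to about 1500 RU. Running buffer 10 mM HEPES pH 7.4, 150 mM NaCl, EDTA, 0.05% Tween-20, 1% DMSO. Surface was reloaded for each concentration. Double-referenced sensorgrams were fitted globally to a single-step kinetic model.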

The target of data set [2] is Heat shock protein HSP 90-beta (Homo sapiens, UniProt P08238). Kind of data set: Inhibition of fluorescently labeled VER51001 binding to full length human HSP90beta after 30 mins by fluorescence polarization assay.
Chain of Heat shock protein HSP 90-beta (P08238 whole entry): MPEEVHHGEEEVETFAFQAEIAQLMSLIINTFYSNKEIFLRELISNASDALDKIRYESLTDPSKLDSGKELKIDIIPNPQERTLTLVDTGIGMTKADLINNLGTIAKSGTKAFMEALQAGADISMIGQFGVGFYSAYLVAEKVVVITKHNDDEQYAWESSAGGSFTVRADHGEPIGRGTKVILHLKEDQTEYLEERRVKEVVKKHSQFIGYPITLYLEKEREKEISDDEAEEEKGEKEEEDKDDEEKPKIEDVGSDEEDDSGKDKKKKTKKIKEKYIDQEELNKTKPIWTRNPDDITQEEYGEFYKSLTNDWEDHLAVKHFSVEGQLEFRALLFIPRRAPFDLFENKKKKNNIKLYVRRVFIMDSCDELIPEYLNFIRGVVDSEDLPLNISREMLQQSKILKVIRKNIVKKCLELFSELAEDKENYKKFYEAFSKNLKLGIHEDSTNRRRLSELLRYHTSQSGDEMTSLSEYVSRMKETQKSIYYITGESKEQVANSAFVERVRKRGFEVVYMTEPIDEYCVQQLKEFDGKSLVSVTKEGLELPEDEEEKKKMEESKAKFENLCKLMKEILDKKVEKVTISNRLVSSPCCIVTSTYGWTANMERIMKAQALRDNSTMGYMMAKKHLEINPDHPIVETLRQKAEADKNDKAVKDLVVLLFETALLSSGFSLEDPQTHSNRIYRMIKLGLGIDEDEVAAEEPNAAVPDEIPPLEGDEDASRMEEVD
The next data set has as its system BT-474. Description: Antiproliferative activity against human BT474 cells after 4 days by SRB method. The format is functional. The conditions noted are these: BT-474, 96 h.
The target in data set [3] is T1, Voltage-gated inwardly rectifying potassium channel KCNH2 (Homo sapiens, UniProt Q12809). Kind of data set: Displacement of [3H]-dofetilide from human ERG.
T1 sequence (Q12809 whole entry): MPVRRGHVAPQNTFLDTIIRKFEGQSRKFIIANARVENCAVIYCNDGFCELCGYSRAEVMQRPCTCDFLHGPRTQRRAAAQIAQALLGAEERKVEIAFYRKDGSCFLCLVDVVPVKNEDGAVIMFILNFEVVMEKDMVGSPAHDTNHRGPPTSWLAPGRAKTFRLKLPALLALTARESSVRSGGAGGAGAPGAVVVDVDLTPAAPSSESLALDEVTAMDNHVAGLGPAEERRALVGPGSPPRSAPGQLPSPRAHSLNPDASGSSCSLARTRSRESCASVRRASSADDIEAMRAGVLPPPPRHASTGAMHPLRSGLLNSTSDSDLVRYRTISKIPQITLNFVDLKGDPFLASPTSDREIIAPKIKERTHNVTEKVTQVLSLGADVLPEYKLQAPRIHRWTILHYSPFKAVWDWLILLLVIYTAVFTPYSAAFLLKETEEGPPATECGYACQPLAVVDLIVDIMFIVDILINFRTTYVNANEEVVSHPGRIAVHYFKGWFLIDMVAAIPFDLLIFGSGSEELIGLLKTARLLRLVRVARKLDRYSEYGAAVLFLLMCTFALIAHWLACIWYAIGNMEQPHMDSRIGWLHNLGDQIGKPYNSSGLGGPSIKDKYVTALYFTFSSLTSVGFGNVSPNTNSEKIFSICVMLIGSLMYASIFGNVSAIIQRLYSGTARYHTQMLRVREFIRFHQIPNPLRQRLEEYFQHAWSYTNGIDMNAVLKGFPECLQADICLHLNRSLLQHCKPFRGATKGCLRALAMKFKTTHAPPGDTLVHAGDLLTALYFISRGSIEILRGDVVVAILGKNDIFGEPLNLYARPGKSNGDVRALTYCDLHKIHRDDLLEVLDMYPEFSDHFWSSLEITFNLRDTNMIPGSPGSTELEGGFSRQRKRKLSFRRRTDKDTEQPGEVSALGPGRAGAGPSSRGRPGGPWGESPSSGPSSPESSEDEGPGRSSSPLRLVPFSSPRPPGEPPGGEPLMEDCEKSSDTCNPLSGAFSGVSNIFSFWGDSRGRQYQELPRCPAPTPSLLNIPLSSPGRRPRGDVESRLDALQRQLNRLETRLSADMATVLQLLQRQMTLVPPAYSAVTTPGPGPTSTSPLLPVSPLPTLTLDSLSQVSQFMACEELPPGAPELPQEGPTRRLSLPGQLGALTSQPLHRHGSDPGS
Data set [4] concerns the target T1, Voltage-gated inwardly rectifying potassium channel KCNH2. Kind of data set: Inhibition of human ERG expressed in HEK293 cells by voltage-clamp method. It is filed as cell-based.
Data set [5] in a line: Binding affinity to HSP90 after 30 mins by ITC assay. In a few lines:
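Isothermal titration calorimetry at 25 °C with stirring at 1000 rpm. Ligands came from a 20 mM DMSO stock and were run in dialysis buffer with 1% DMSO. Ligand 10 µM in the cell, protein 100–200 µM in the syringe, 8–16 injections at 300 s spacing. One-site fit.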

Data set [6] is described as follows: Cmax in Balb-C mouse muscle at 5 mg/kg, po. The format is ADME, organism-based, Muscle tissue. Also on record: dose 5 mg/kg, route oral.
For data set [7], the system named is UGT. Kind of data set: Intrinsic clearance in human liver microsomes assessed as UGT-mediated glucuronidation after 30 mins by LC-MS/MS analysis. The format is ADME, Microsome. The conditions noted are these: read-out: CLH.
The nature of data set [8]: Tmax in Balb-C mouse muscle at 5 mg/kg, po. It is filed as ADME, organism-based, Muscle tissue. Also on record: dose 5 mg/kg, route oral.
In the next data set the test system is MDA-MB-468. Description: Antiproliferative activity against human MDA-MB-468 cells after 4 days by SRB method. The format is functional. The conditions noted are these: MDA-MB-468, 96 h.
Data set [9] in a line: Half life in Balb-C mouse plasma at 5 mg/kg, po. The format is ADME, organism-based. On the set-up: dose 5 mg/kg, route oral.
A short description of data set [10]: Cmax in Balb-C mouse plasma at 5 mg/kg, po. On the set-up: dose 5 mg/kg, route oral. It is filed as ADME, organism-based.
A short description of data set [11]: Ratio of drug level in kidney to plasma of Balb-C mouse at 5 mg/kg, po. The format is ADME, organism-based. Also on record: dose 5 mg/kg, route oral.
A short description of data set [12]: Ratio of drug level in muscle to plasma of Balb-C mouse at 5 mg/kg, po. On the set-up: dose 5 mg/kg, route oral. The format is ADME, organism-based.
A short description of data set [13]: Cmax in Balb-C mouse kidney at 5 mg/kg, po. It is filed as ADME, organism-based. On the set-up: dose 5 mg/kg, route oral.
Data set [14] in a line: Tmax in Balb-C mouse plasma at 5 mg/kg, po. It is filed as ADME, organism-based. Also on record: dose 5 mg/kg, route oral.
Data set [15] in a line: AUC (0 to infinity) in Balb-C mouse muscle at 5 mg/kg, po. It is filed as ADME, organism-based, Muscle tissue. On the set-up: time infinity, dose 5 mg/kg, route oral.
A short description of data set [16]: AUC (0 to infinity) in Balb-C mouse kidney at 5 mg/kg, po. The format is ADME, organism-based. On the set-up: time infinity, dose 5 mg/kg, route oral.
The nature of data set [17]: Half life in Balb-C mouse muscle at 5 mg/kg, po. On the set-up: dose 5 mg/kg, route oral. The format is ADME, organism-based, Muscle tissue.
Another data set concerns HCT-116. Kind of data set: Antiproliferative activity against human HCT116 cells after 4 days by SRB method. It is filed as functional. The conditions noted are these: HCT-116, 96 h.
Data set [18] can be described thus: AUC (0 to infinity) in Balb-C mouse plasma at 5 mg/kg, po. It is filed as ADME, organism-based. On the set-up: time infinity, dose 5 mg/kg, route oral.
Data set [19] can be described thus: Half life in Balb-C mouse kidney at 5 mg/kg, po. The format is ADME, organism-based. Also on record: dose 5 mg/kg, route oral.
Data set [20] is described as follows: Tmax in Balb-C mouse kidney at 5 mg/kg, po. The format is ADME, organism-based. On the set-up: dose 5 mg/kg, route oral.
In data set [21] the test system is UGT. Description: Intrinsic clearance in human liver microsomes assessed as UGT-mediated glucuronidation extraction ratio after 30 mins by LC-MS/MS analysis. Conditions: read-out: ERH. The format is ADME, Microsome.
Data set [22] in a line: AUC (0 to 2 hrs ) in Balb-C mouse kidney at 5 mg/kg, po. The format is ADME, organism-based. On the set-up: time < 2 hr, dose 5 mg/kg, route oral.
Data set [23] is described as follows: AUC (0 to 2 hrs ) in Balb-C mouse plasma at 5 mg/kg, po. The format is ADME, organism-based. Also on record: time < 2 hr, dose 5 mg/kg, route oral.

On to `CSc1nc(-c2ccc(C#N)cc2)c2nc[nH]c2n1`, for which the pKd in data set [1] was less than 4.70. Further, in data set [2], the pKi was 4.61.

For the compound `CCN(CC)CCOc1cc(-c2nc(SCC(=O)NC)nc3[nH]cc(C#N)c23)c(Cl)cc1Cl`, the GI50 in the data set on BT-474 was 78 nM. In data set [2], this compound showed a negative logarithm of the Ki (pKi) of 8.10. Besides, the negative-log IC50 (pIC50) was 5.50 in data set [3] and 4.75 in data set [4].

In data set [1], `CSc1nc(-c2ccc(F)cc2C)c2c(C(N)=O)c[nH]c2n1` had a pKd of less than 4.00. In addition, the pKi in data set [2] was less than 3.70.

For `CNc1nc(-c2ccc(F)cc2C)c2c(C#N)c[nH]c2n1`, the pKd in data set [1] was 5.37; in [5], 5.43. Besides, in data set [2], the pKi was 5.39.

Take `CCc1nc(-c2ccc(F)cc2C)c2c(C#N)c[nH]c2n1`: the negative logarithm of the Kd (pKd) in [1] is 5.65; in [5], 5.74. This compound showed a pKi in [2] of 5.76.

Turning to `COc1cc(Cl)c(-c2nc(SCC(=O)N(C)C)nc3[nH]cc(C#N)c23)cc1OC`, the Cmax was 158 nM and 68 ng/mL in data set [6]; 553 nM and 239 ng/mL in data set [10]; 12.5 µM and 5390 ng/mL in data set [13]. For the same compound, the microsomal CLint in the data set with UGT [7] is 4 µL/min/mg. Besides, the Tmax in data set [8], in data set [14] and in [20] was 15 min each time. For the same compound, the GI50 was determined as 30 nM in the data set on MDA-MB-468, 34 nM in the data set with BT-474 and 32 nM in the data set on HCT-116. In addition, the half-life in data set [9] was 84 min; in [17], 144 min; in data set [19], 72 min. For the same compound, the pKi in data set [2] was more than 9.00. The Kp in [11] was found to be 23.3; in data set [12], 0.8. Moreover, the pIC50 in [3] and in data set [4] was less than 4.52 throughout. Moreover, the AUC(0-inf) in data set [15] worked out at 231 ng·h/mL; in data set [16], 6920 ng·h/mL; in [18], 297 ng·h/mL. The pKd in [5] was more than 8.52.

On to `COc1cc(Cl)c(-c2nc(SCC(=O)N(C)C)nc3[nH]cc(C#N)c23)cc1O`, for which the hepatic extraction ratio at 0.5 h with UGT [21] worked out at 0.8. The microsomal CLint with UGT [7] was 73 µL/min/mg. The GI50 with MDA-MB-468 is 23 nM; in the data set on BT-474, 20 nM; in the data set with HCT-116 it was 131 nM. The Cmax was 25 nM and 11 ng/mL in [10]; 31 ng/mL and 72 nM in [13]. The compound also had a pKi in data set [2] of more than 9.00. The Kp in data set [11] worked out at 2.6. For the same compound, the pIC50 in data set [3] and in data set [4] was less than 4.52 in each case. Also, the AUC(0-t) at 2 h was 41 ng·h/mL in data set [22] and 16 ng·h/mL in data set [23]. The Tmax in data set [14] is 15 min; in data set [20] it was 30 min.

The compound `CSc1nc(-c2ccc(F)cc2C)c2cc[nH]c2n1` had a pKd in data set [1] of less than 4.00. This compound also gave a pKi in data set [2] of less than 3.70.

For `CSc1nc(-c2ccc(C#N)cc2)c2cc[nH]c2n1`, the negative logarithm of the Kd (pKd) in data set [1] was less than 4.00. In [2], this compound showed a pKi of less than 3.70.

The compound `CSc1nc(-c2ccc(C)cc2C)c2c(C#N)n[nH]c2n1` had a pKd in data set [1] of 4.42. The same compound had a pKi in data set [2] of 5.28.

`COc1cc(Cl)c(-c2nc(SCC(=O)NC3CC3)nc3[nH]cc(C#N)c23)cc1O`: the GI50 is 236 nM with MDA-MB-468, 102 nM in the data set with BT-474 and 1160 nM in the data set with HCT-116. The pKi in [2] was more than 9.00.

For `COc1cc(Cl)c(-c2nc(SCC(=O)N3CCC3)nc3[nH]cc(C#N)c23)cc1OC`, the figures for the GI50 in the data set with MDA-MB-468, with BT-474 and in the data set on HCT-116 were 35 nM, 31 nM and 28 nM, respectively. In [2], this compound showed a pKi of more than 9.00.

On to `CSc1nc(-c2ccc(C#N)cc2)c2c(C#N)c[nH]c2n1`, for which the pKd in data set [1] was 5.91. The compound also gave a pKi in data set [2] of 6.69.

In [1], `CSc1nc(-c2ccc(C)cc2C)c2c(Br)c[nH]c2n1` gave a pKd of less than 4.70. Further, in [2], the pKi was less than 3.70.

Consider `CSc1nc(-c2ccc(F)cc2C)c2nc[nH]c2n1`, for which the pKd is 5.64 in data set [1] and 5.56 in data set [5]. In data set [2], this compound had a pKi of 4.89.

In the case of `CCNC(=O)CSc1nc(-c2cc(OC)c(OC)cc2Cl)c2c(C#N)c[nH]c2n1`, the GI50 with MDA-MB-468 amounted to 59 nM; in the data set with BT-474, 141 nM; in the data set with HCT-116 it was 42 nM. The compound also showed a pKi in data set [2] of 8.70.

`CSc1nc(-c2ccc(C)cc2C)c2cc[nH]c2n1` showed a pKd in data set [1] of less than 4.00. The pKi in data set [2] is less than 3.70.

As for `COc1cc(Cl)c(-c2nc(SCC(=O)N3CCC3)nc3[nH]cc(C#N)c23)cc1O`, the GI50 with MDA-MB-468 was found to be 28 nM; in the data set with BT-474, 21 nM; in the data set on HCT-116, 172 nM. In data set [2], this compound had a pKi of more than 9.00.

In the case of `Cc1ccc(-c2ncnc3[nH]cc(C#N)c23)c(C)c1`, the pKd in data set [1] was 5.73; in data set [5] it was 5.79. The pKi in [2] is 5.55.

The compound `CSc1nc(-c2ccc(C)cc2C)c2c(C)c[nH]c2n1` had a pKd in data set [1] of 4.71. The compound also gave a pKi in data set [2] of less than 3.70.

For `CSc1nc(-c2ccc(C)cc2C)c2c(C(F)(F)F)c[nH]c2n1`, the pKd in [1] is 4.26. Also, the pKi in data set [2] is 5.58.

Consider `CSc1nc(-c2ccc(F)cc2C)c2c(C#N)c[nH]c2n1`, for which the figures for the pKd in data set [1] and in data set [5] were 6.37 and 6.60, respectively. This compound also showed a pKi in data set [2] of 6.45.

On to `COc1nc(-c2ccc(F)cc2C)c2c(C#N)c[nH]c2n1`, for which the pKd in [1] is 5.55; in [5] it was 6.14. In addition, the pKi in data set [2] was 6.20.

`CSc1nc(-c2ccc(C)cc2C)c2c(C#N)c[nH]c2n1` gave a pKi in data set [2] of 6.71. The pKd in data set [5] was 6.81.

`CSc1nc(-c2ccc(Cl)cc2C)c2nc[nH]c2n1` had a pKd in data set [1] of less than 4.70. Besides, in data set [2], the pKi is 6.18.

In [1], `CSc1nc(-c2ccc(C)cc2C)c2c(C3CC3)c[nH]c2n1` showed a negative logarithm of the Kd (pKd) of less than 4.00. The pKi in data set [2] was less than 4.30.

Consider `COc1cc(Cl)c(-c2nc(SCC(=O)NC(C)C)nc3[nH]cc(C#N)c23)cc1O`, for which the GI50 is 178 nM with MDA-MB-468, 161 nM in the data set on BT-474 and 238 nM with HCT-116. The pKi in data set [2] is 8.52.
